Measurements as given in PMC2813939 (Neuropsychopharmacology : official publication of the …, 2009).
“And” between values parts separate entries of the source, which are not always exact repeats. Equal values may be shown once. Read-outs that look alike come from different tables or passages of the source.

Experiments:
[1] = cited from earlier work
[2] = biological target: T1, human D2 receptor (short isoform, D2S) (Homo sapiens, UniProt P14416); assay: cell-based; format: binding
[3] = test system: GRK2; assay: Western blot of tetracycline-induced GRK2 expression in triple-transfected cells; format: cell-based, bovine; settings: tetracycline 1 μg/ml 24 h; triple-transfected cells vs untreated cells; n=3
In short: (§1)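 T-REx-293 cells stably triple-transfected with D2S receptor, tetracycline-inducible GRK2 and arrestin3; tetracycline 1 μg/ml (final) or vehicle 24 h at 36 °C. Lysed in 1% dodecyl maltopyranoside/PBS with protease inhibitors and N-ethylmaleimide; 20 μg protein run on 7.5% SDS-PAGE, PVDF. Rabbit polyclonal primaries 1 h RT (anti-GRK2 1:1000; anti-arrestin3 1:500), HRP anti-rabbit 1:15,000; ECL-Plus imaging and quantitation; % increase versus untreated cells.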

[4] = test system: arrestin3; format: cell-based, rat; settings: tetracycline 1 μg/ml 24 h; triple-transfected cells vs untreated cells; n=2
In short: as §1

[5] = biological target: T1, human D2 receptor (short isoform, D2S); format: binding
[6] = biological target: T1, human D2 receptor (short isoform, D2S); format: binding; remark: listed apart in the source
[7] = read-out: Internalized D2 receptor (Q+/MTSET+) KI(i)
[8] = read-out: Surface D2 receptor (Q-/MTSET-) KI(s)
[9] = internalized (Q+/MTSET+) vs surface (Q-/MTSET-)

T1 sequence (P14416 1-414 isoform P14416-2): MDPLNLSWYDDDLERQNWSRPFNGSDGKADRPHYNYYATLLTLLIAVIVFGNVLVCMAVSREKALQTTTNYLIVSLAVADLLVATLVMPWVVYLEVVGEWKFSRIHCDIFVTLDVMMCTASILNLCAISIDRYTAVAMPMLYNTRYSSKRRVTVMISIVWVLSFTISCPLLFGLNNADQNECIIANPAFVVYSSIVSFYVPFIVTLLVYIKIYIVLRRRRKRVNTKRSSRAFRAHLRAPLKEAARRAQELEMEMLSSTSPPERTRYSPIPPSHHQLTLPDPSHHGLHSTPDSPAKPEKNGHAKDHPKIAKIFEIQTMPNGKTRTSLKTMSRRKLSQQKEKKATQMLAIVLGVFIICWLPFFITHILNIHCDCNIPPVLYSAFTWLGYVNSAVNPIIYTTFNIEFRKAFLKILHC

CCCN1CCOC2c3cc(O)ccc3CCC21 (single isomer, unassigned; (+)) [PHNO, (+)-4-propyl-3,4,4a,5,6,10b-hexahydro-2H-naphtho[1,2-b][1,4]oxazin-9-ol]
Lipophilicity (Log P) ([1]; ref Wilson et al, 2005): 2.1 ^d†

CCN1CCC[C@H]1CNC(=O)c1c(OC)ccc(I)c1O [IBZM]
Ki [2, 7]: 0.23 ± 0.11 nM
Ki [2, 8]: 0.19 ± 0.05 nM

CCN1CCC[C@H]1CNC(=O)c1c(OC)ccc([123I])c1O [IBZM]
Affinity shift Ki(i)/Ki(s) [2, 9]: 1.2
Lipophilicity (Log P) ([1]; ref Laruelle, 2000): 2.8 ^a†

CCN1CCC[C@H]1CNC(=O)c1c(O)c(Cl)cc(Cl)c1OC [Raclopride]
increase in the Ki at internalized receptors (decrease in affinity) [2]: about 2 fold

C=CCN1CCC[C@H]1CNC(=O)c1cc(CCCF)cc(OC)c1OC [Fallypride]
Ki ([2]; Internalized D2 receptor (Q+/MTSET+) KI(i)): 0.92 ± 0.31 nM
Ki ([2]; Surface D2 receptor (Q-/MTSET-) KI(s)): 0.32 ± 0.06 nM
Affinity shift Ki(i)/Ki(s) [2, 9]: 2.9
Lipophilicity (Log P) ([1]; ref Laruelle, 2000): 2.4 ^a†

CN(C)[C@@H]1C(O)=C(C(N)=O)C(=O)[C@@]2(O)C(O)=C3C(=O)c4c(O)cccc4[C@@](C)(O)[C@H]3C[C@@H]12 [Tetracycline]
increase in GRK2 expression [3]: 190 ± 24%
increase in arrestin3 expression [4]: 538 ± 75%

CCN1CCCC1CNC(=O)c1cc(S(N)(=O)=O)ccc1OC (stereo not drawn) [Sulpiride]
fraction of D2 receptors on the surface [2]: 80.9%
fraction of D2 receptors on the surface (high affinity) [2]: 85.8% and 43.1%
fraction of D2 receptors with high affinity [5]: 90% and 55% and 89.9%

CCN1CCC[C@H]1CNC(=O)c1cc(I)cc(OC)c1OC [Epidepride]
Affinity shift Ki(i)/Ki(s) [2]: 2.4
Lipophilicity (Log kw) ([1]; ref Kessler et al, 1991): 2.1 ^c‡

C[N+](C)(C)CCSS(C)(=O)=O.[Br-] [MTSET, [2-(trimethylammonium)ethyl] methanethiosulfonate bromide]
[3H]NMSP binding remaining, % of the total binding [6]: 10%

CCN1CCC[C@H]1CNC(=O)c1cc(Br)cc(OC)c1OC [FLB 457]
Affinity shift Ki(i)/Ki(s) [2, 9]: 3.0
Ki [2, 7]: 0.09 ± 0.02 nM
Ki [2, 8]: 0.03 ± 0.01 nM
Lipophilicity (Log kw) ([1]; ref Loc'h et al, 1996): 1.9 ^b‡

CN1CN(c2ccccc2)C2(CCN(CCCC(=O)c3ccc(F)cc3)CC2)C1=O [NMSP, N-methylspiperone]
Lipophilicity (Log P) ([1]; ref Laruelle, 2000): 3.3 ^a†

CC[11CH2]N1CCc2cccc3c2C1Cc1ccc(O)c(O)c1-3 (single isomer, unassigned; (-)) [NPA, (-)-N-[11C]propyl-norapomorphine]
Lipophilicity (Log P) ([1]; ref Wilson et al, 2005): 2.5 ^d†
